Reference: ChEMBL document CHEMBL3124843, “Synthesis, cytostatic, antimicrobial, and anti-HCV activity of 6-substituted 7-(het)aryl-7-deazapurine ribonucleosides” (J Med Chem, 2014)
Active and inactive are the calls of the source. No rule for the calls is given here.

What was measured:
[1] = Cytotoxicity against human HuH7 cells infected with Hepatitis C virus subtype 2a; type: cell-based, Huh-7
Hepatitis C virus [2] = experiment: Antiviral activity against Hepatitis C virus subtype 2a infected in human HuH7 cells; type: functional, organism-based, Hepacivirus hominis; conditions: genotype 2a, Huh-7
[3] = Cytotoxicity against human HuH7 cells infected with Hepatitis C virus subtype 1b; type: cell-based, Huh-7
Hepatitis C virus [4] = experiment: Antiviral activity against Hepatitis C virus subtype 1b infected in human HuH7 cells; type: functional, organism-based, Hepacivirus hominis; conditions: genotype 1b, Huh-7
Candida tropicalis = experiment: Antifungal activity against Candida tropicalis after 48 hrs; type: functional, organism-based
Pichia kudriavzevii = experiment: Antifungal activity against Candida crusei after 48 hrs; type: functional, organism-based
Candida parapsilosis = experiment: Antifungal activity against Candida parapsilosis after 48 hrs; type: functional, organism-based
Candida albicans = experiment: Antifungal activity against Candida albicans after 48 hrs; type: functional, organism-based
Pseudomonas aeruginosa [5] = experiment: Antibacterial activity against multi-resistant Pseudomonas aeruginosa A/16575 after 24 hrs; type: functional, organism-based
Escherichia coli [6] = experiment: Antibacterial activity against multi-resistant Escherichia coli C/16702 after 24 hrs; type: functional, organism-based
[7] = test system: Staphylococcus haemolyticus; experiment: Antibacterial activity against methicillin-resistant Staphylococcus haemolyticus A/16568 after 24 hrs; type: functional, organism-based
Staphylococcus aureus [8] = experiment: Antibacterial activity against methicillin-resistant Staphylococcus aureus MRSA 4591 after 24 hrs; type: functional, organism-based
Pseudomonas aeruginosa [9] = experiment: Antibacterial activity against Pseudomonas aeruginosa CCM 3955 after 24 hrs; type: functional, organism-based
Escherichia coli [10] = experiment: Antibacterial activity against Escherichia coli CCM 3954 after 24 hrs; type: functional, organism-based
Staphylococcus aureus [11] = experiment: Antibacterial activity against Staphylococcus aureus CCM 3953 after 24 hrs; type: functional, organism-based
Enterococcus faecalis = experiment: Antibacterial activity against Enterococcus faecalis CCM 4224 after 24 hrs; type: functional, organism-based
[12] = Antiproliferative activity against human HeLaS3 cells after 72 hrs by XTT assay; type: functional, cell-based; conditions: HeLa S3, 72 h
Outline: (§1)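 Antiproliferative test on HL-60 promyelocytic leukemia and HeLa S3 cervical carcinoma cells growing in liquid suspension.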

HL-60 = experiment: Antiproliferative activity against human HL60 cells after 72 hrs by XTT assay; type: functional, cell-based; conditions: HL-60, 72 h; outline: as §1
HepG2 = experiment: Antiproliferative activity against human HepG2 cells after 72 hrs by XTT assay; type: functional, cell-based; conditions: HepG2, 72 h
MRC5 = experiment: Cytostatic activity against human MRC5 cells after 72 hrs by MTT assay; type: ADME, cell-based; conditions: MRC5, 72 h
Outline: (§2)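 IC50 is the concentration that cuts cell growth by 50%, read by quantitative metabolic MTT staining after a 3-day treatment. The resistant sublines were made by raising the concentration of the cytotoxic drug step by step. CEM-DNR-bulk (daunorubicin-selected) stably overexpresses mrp-1. K562-TAX (paclitaxel-selected) expresses only mdr-1. HCT116p53−/− carries null p53 alleles. BJ and MRC-5 are nonmalignant fibroblasts.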

BJ = experiment: Cytostatic activity against human BJ cells after 72 hrs by MTT assay; type: ADME, cell-based; outline: as §2
HCT-116 [13] = experiment: Cytostatic activity against p53-deficient human HCT116 cells after 72 hrs by MTT assay; type: functional, cell-based; conditions: HCT-116, 72 h; outline: as §2
HCT-116 [14] = experiment: Cytostatic activity against human HCT116 cells after 72 hrs by MTT assay; type: functional, cell-based; conditions: HCT-116, 72 h; outline: as §2
A549 = experiment: Cytostatic activity against human A549 cells after 72 hrs by MTT assay; type: functional, cell-based; conditions: A549, 72 h; outline: as §2
K562 [15] = experiment: Cytostatic activity against paclitaxel-resistant human K562 cells after 72 hrs by MTT assay; type: functional, cell-based; conditions: K562, 72 h; outline: as §2
K562 [16] = experiment: Cytostatic activity against human K562 cells after 72 hrs by MTT assay; type: functional, cell-based; conditions: K562, 72 h; outline: as §2
[17] = Cytostatic activity against human CEM-DNR-bulk cells after 72 hrs by MTT assay; type: functional, cell-based; outline: as §2
CCRF-CEM = experiment: Cytostatic activity against human CCRF-CEM cells after 72 hrs by MTT assay; type: functional, cell-based; outline: as §2

SMILES | CC50 [1] | EC50 (Hepatitis C virus [2]) | CC50 [3] | EC50 (Hepatitis C virus [4]) | Activity (Candida tropicalis) | Activity (Pichia kudriavzevii) | Activity (Candida parapsilosis) | Activity (Candida albicans) | Activity (Pseudomonas aeruginosa [5]) | Activity (Escherichia coli [6]) | Activity [7] | Activity (Staphylococcus aureus [8]) | Activity (Pseudomonas aeruginosa [9]) | Activity (Escherichia coli [10]) | Activity (Staphylococcus aureus [11]) | Activity (Enterococcus faecalis) | IC50 [12] | IC50 (HL-60) | IC50 (HepG2) | IC50 (MRC5) | further results
CNc1ncnc2c1c(-c1ccccc1)cn2[C@@H]1O[C@H](CO)[C@@H](O)[C@H]1O | > 44 µM | > 44 µM | > 44 µM | > 44 µM | inactive | inactive | inactive | inactive | inactive | inactive | inactive | inactive | inactive | inactive | inactive | inactive | > 20 µM | > 20 µM | > 20 µM | > 100 µM | IC50 (BJ): > 100 µM; IC50 (HCT-116 [13]): > 100 µM; IC50 (HCT-116 [14]): > 20 µM; IC50 (A549): > 20 µM; IC50 (K562 [15]): > 20 µM; IC50 (K562 [16]): > 20 µM; IC50 [17]: > 20 µM; IC50 (CCRF-CEM): > 20 µM
Cc1nc(N)c2c(-c3ccccc3)cn([C@@H]3O[C@H](CO)[C@@H](O)[C@H]3O)c2n1 | > 44 µM | > 44 µM | > 44 µM | > 44 µM | inactive | inactive | inactive | inactive | inactive | inactive | inactive | inactive | inactive | inactive | inactive | inactive | > 20 µM | > 20 µM | > 20 µM | > 100 µM | IC50 (BJ): > 100 µM; IC50 (HCT-116 [13]): > 20 µM; IC50 (HCT-116 [14]): > 100 µM; IC50 (A549): > 20 µM; IC50 (K562 [15]): > 20 µM; IC50 (K562 [16]): > 20 µM; IC50 [17]: > 20 µM; IC50 (CCRF-CEM): > 20 µM
CNc1ncnc2c1c(I)cn2[C@@H]1O[C@H](CO)[C@@H](O)[C@H]1O | > 44 µM | > 44 µM | > 44 µM | > 44 µM | inactive | inactive | inactive | inactive | inactive | inactive | inactive | inactive | inactive | inactive | inactive | inactive | > 20 µM | > 20 µM | > 20 µM | > 100 µM | IC50 (BJ): > 100 µM; IC50 (HCT-116 [13]): > 100 µM; IC50 (HCT-116 [14]): > 100 µM; IC50 (A549): > 100 µM; IC50 (K562 [15]): > 20 µM; IC50 (K562 [16]): > 100 µM; IC50 [17]: > 20 µM; IC50 (CCRF-CEM): > 100 µM
CN(C)c1ncnc2c1c(-c1cccs1)cn2[C@@H]1O[C@H](CO)[C@@H](O)[C@H]1O | > 44 µM | > 44 µM | > 44 µM | 16.8 µM | inactive | inactive | inactive | inactive | inactive | inactive | inactive | inactive | inactive | inactive | inactive | inactive | > 20 µM | 11.8 µM | > 20 µM | > 100 µM | IC50 (BJ): > 100 µM; IC50 (HCT-116 [13]): > 20 µM; IC50 (HCT-116 [14]): > 20 µM; IC50 (A549): > 20 µM; IC50 (K562 [15]): > 20 µM; IC50 (K562 [16]): > 20 µM; IC50 [17]: > 20 µM; IC50 (CCRF-CEM): > 20 µM
Cc1ncnc2c1ccn2[C@@H]1O[C@H](CO)[C@@H](O)[C@H]1O | 0.12 µM | 0.02 µM | 0.23 µM | 0.02 µM | inactive | inactive | inactive | inactive | inactive | inactive | inactive | inactive | inactive | inactive | inactive | inactive | 0.02 µM | 0.02 µM | 0.06 µM | 0.09 µM | IC50 (BJ): 0.07 µM; IC50 (HCT-116 [13]): 0.06 µM; IC50 (HCT-116 [14]): 0.03 µM; IC50 (A549): 0.03 µM; IC50 (K562 [15]): 0.05 µM; IC50 (K562 [16]): 0.01 µM; IC50 [17]: 0.05 µM; IC50 (CCRF-CEM): 0.01 µM
O=c1[nH]cnc2c1c(-c1ccccc1)cn2[C@@H]1O[C@H](CO)[C@@H](O)[C@H]1O | > 44 µM | > 44 µM | > 44 µM | > 44 µM | inactive | inactive | inactive | inactive | inactive | inactive | inactive | inactive | inactive | inactive | inactive | inactive | > 20 µM | > 20 µM | > 20 µM | > 100 µM | IC50 (BJ): > 100 µM; IC50 (HCT-116 [13]): > 20 µM; IC50 (HCT-116 [14]): > 100 µM; IC50 (A549): > 100 µM; IC50 (K562 [15]): > 20 µM; IC50 (K562 [16]): > 20 µM; IC50 [17]: > 20 µM; IC50 (CCRF-CEM): > 100 µM
Nc1nc2c(c(-c3ccco3)cn2[C@@H]2O[C@H](CO)[C@@H](O)[C@H]2O)c(=O)[nH]1 | > 44 µM | > 44 µM | > 44 µM | > 44 µM | inactive | inactive | inactive | inactive | inactive | inactive | inactive | inactive | inactive | inactive | inactive | inactive | > 20 µM | > 20 µM | > 20 µM | > 100 µM | IC50 (BJ): > 100 µM; IC50 (HCT-116 [13]): > 20 µM; IC50 (HCT-116 [14]): > 20 µM; IC50 (A549): > 20 µM; IC50 (K562 [15]): > 20 µM; IC50 (K562 [16]): > 20 µM; IC50 [17]: > 20 µM; IC50 (CCRF-CEM): > 20 µM
Cc1ncnc2c1c(I)cn2[C@@H]1O[C@H](CO)[C@@H](O)[C@H]1O | 13.8 µM | 8.75 µM | 20.9 µM | 2.16 µM | inactive | inactive | inactive | inactive | inactive | inactive | inactive | inactive | inactive | inactive | inactive | inactive | 4.08 µM | 2.65 µM | 3.46 µM | 13.3 µM | IC50 (BJ): > 100 µM; IC50 (HCT-116 [13]): 7.57 µM; IC50 (HCT-116 [14]): 4.72 µM; IC50 (A549): 12.2 µM; IC50 (K562 [15]): > 20 µM; IC50 (K562 [16]): 17.8 µM; IC50 [17]: 12.6 µM; IC50 (CCRF-CEM): 5.48 µM
COc1ncnc2c1c(-c1ccccc1)cn2[C@@H]1O[C@H](CO)[C@@H](O)[C@H]1O | > 44 µM | > 44 µM | > 44 µM | 21 µM | inactive | inactive | inactive | inactive | inactive | inactive | inactive | inactive | inactive | inactive | inactive | inactive | > 20 µM | > 20 µM | > 20 µM | > 100 µM | IC50 (BJ): > 100 µM; IC50 (HCT-116 [13]): > 20 µM; IC50 (HCT-116 [14]): > 20 µM; IC50 (A549): > 20 µM; IC50 (K562 [15]): > 20 µM; IC50 (K562 [16]): > 20 µM; IC50 [17]: > 20 µM; IC50 (CCRF-CEM): > 20 µM
